Article PMC10247892 (Biomedicine & Pharmacotherapy, 2023)
“Also recorded” adds a separate entry of the source. Like-named read-outs stand apart in the source and are kept apart here.

Legend:
[1] = molecular target: SARS-CoV-2 3CL main protease (MBP-tagged) (Severe acute respiratory syndrome coronavirus 2, UniProt P0DTD1); format: biochemical; conditions: increasing concentrations
[2] = tested on: SARS-CoV-2 NanoLuc replicative competent reporter virus; design: species or system golden Syrian hamsters; conditions: hamster, in vivo
Calu-3 cells = test: Lipidomic analysis of Calu-3 cells after MβCD treatment; format: cell-based; conditions: increasing concentrations, 2 h
Method in brief: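 Calu-3 cells were seeded at 3 million/well and treated with 0, 0.6 or 2.5 mM test compound for 2 h at 37 °C and 5 % CO2. Plasma membrane lipid composition was then measured by lipidomics.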

HCoV-229E = test: Antiviral activity against HCoV-229E in MRC-5 cells; format: cell-based, human coronavirus 229E; conditions: Human coronavirus 229E, MRC5, 24 h, read-out: IC50 ± SD
Method in brief: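 MRC-5 cells were seeded at 20,000/well in duplicate per drug and condition and grown to 80 % confluency. Virus was adsorbed at MOI 0.1 PFU/cell in FBS-free DMEM for 1 h at 37 °C, then removed. Serial dilutions of test compound in 1 % FBS DMEM were added for 24 h, at doses below MTT-determined cytotoxicity. Cells were fixed with PFA, saponin-permeabilised and stained with anti-N antibody, Alexa 488 secondary and DAPI, then imaged by widefield fluorescence. Infection was normalised to the untreated infected control (100 %). IC50 came from a nonlinear dose-effect fit. Three replicate experiments.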

SARS-CoV-2 [3] = test: TEM of Vero E6 cells infected with SARS-CoV-2; format: cell-based; conditions: infected Vero E6, highest concentration (HβCD 20 mM), 48 hpi
Method in brief: (§1)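 Mock- or virus-infected Vero E6 monolayers were kept without or with two concentrations of test compound (0.16 mM or 20 mM for the cyclodextrin shown). At 48 h they were fixed with 4 % PFA plus 1 % glutaraldehyde in PBS for 2 h at RT. Samples were pelleted, post-fixed on ice in osmium tetroxide/potassium ferrocyanide, acetone-dehydrated and epoxy-embedded. At least 100 cells per condition were examined by TEM.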

SARS-CoV-2 [4] = format: cell-based; conditions: Vero E6 cells
Vero E6 cells [5] = conditions: uninfected Vero E6 cells, 3 days
[6] = tested on: SARS-CoV-2 Spike pseudovirus; format: cell-based
Cytotoxicity assay = format: cell-based; conditions: human, MRC-5 cells
Vero E6 cells [7] = test: TEM of mock-infected Vero E6 cells; format: cell-based; conditions: 48 h
Method in brief: as §1

Compound | Inhibition of M^pro activity (in words) [1] | Nanoluciferase signal in nasal turbinates and lungs (in words) [2] | Effect on phosphatidylcholine (in words) (Calu-3 cells) | IC50 (HCoV-229E) | Effect on infected cells by TEM (in words) (SARS-CoV-2 [3]) | Antiviral activity against SARS-CoV-2 (in words) (SARS-CoV-2 [4]) | First cytotoxic conc. (Vero E6 cells [5]) | Inhibition of SARS-CoV-2 pseudovirus entry (in words) [6] | Inhibition of SARS-CoV-2 pseudovirus entry (in words) ([6]; listed as HP-β) | CC50 at 24 h (Cytotoxicity assay) | Alterations in mock-infected cells by TEM (in words) (Vero E6 cells [7]; Vero E6, higher dose (HβCD 20 mM)) | Alterations in mock-infected cells by TEM (in words) (Vero E6 cells [7]; Vero E6, lower or only dose (HβCD 0.16 mM, phytol 50 µM))
Methyl-β-cyclodextrin [MβCD] | did not show activity | no nanoluciferase signal was detected; also recorded: no sign of infection was detected | did not affect phosphatidylcholine |  |  |  |  |  |  |  |  | 
CC(O)COC[C@H]1O[C@@H]2O[C@H]3[C@H](O)[C@@H](O)[C@@H](O[C@H]4[C@H](O)[C@@H](O)[C@@H](O[C@H]5[C@H](O)[C@@H](O)[C@@H](O[C@H]6[C@H](O)[C@@H](O)[C@@H](O[C@H]7[C@H](O)[C@@H](O)[C@@H](O[C@H]8[C@H](O)[C@@H](O)[C@@H](O[C@H]1[C@H](O)[C@H]2O)O[C@@H]8COCC(C)O)O[C@@H]7COCC(C)O)O[C@@H]6COCC(C)O)O[C@@H]5COCC(C)O)O[C@@H]4COCC(C)O)O[C@@H]3COCC(C)O (stereo partly drawn) [HβCD, hydroxypropyl-β-cyclodextrin] |  |  |  | 4.3 ± 4 mM | all viral structures were reduced | had antiviral activity | 20000 µM | inhibited the entry of pseudovirus | most potent | 43.6 mM | increased number of vacuoles | did not produce appreciable changes
